Measured values reported in PubChem BioAssay AID492985 (Sanford-Burnham Center for Chemical Genomics, 2010).

Molecular target: Apelin receptor (Homo sapiens) (UniProt P35414)
Experiment: apelin receptor activation by small molecules – cell-based, CHO-K1 AGTRL-1, PathHunter luminescence, set 3, SAR follow-up (AID 492985)
Conditions: CHO-K1 APJ beta-arrestin PathHunter
In short: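 Material: CHO-K1 APJ β-arrestin reporter cells | Dosing: Compound dose-response series with DMSO equalised across wells | Timing: Compound exposure 90 min at 25 °C, detection reagent 60 min | Technique: Luminescence from β-gal fragment complementation upon β-arrestin recruitment | Controls: Apelin-13 positive control, 30 nM in dispensed solution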

Apelin receptor (Homo sapiens), sequence (P35414 whole entry, looked up): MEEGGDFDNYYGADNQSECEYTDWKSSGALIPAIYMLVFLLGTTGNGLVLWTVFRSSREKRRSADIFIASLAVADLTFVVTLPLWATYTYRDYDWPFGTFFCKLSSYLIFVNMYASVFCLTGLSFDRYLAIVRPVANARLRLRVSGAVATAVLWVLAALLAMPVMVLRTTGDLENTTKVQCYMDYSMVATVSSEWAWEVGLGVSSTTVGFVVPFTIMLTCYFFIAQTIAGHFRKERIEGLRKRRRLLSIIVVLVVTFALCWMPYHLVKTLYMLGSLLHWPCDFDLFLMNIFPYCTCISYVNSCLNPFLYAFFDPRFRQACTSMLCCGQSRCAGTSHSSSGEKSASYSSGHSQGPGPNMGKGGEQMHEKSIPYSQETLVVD

Structure (SMILES)	EC50 [µM]
CC1=CC(=O)C(C(C)C)=C/C1=N/OS(=O)(=O)c1ccc(C#N)cc1	3.52
CC1=CC(=O)C(C(C)C)=C/C1=N/OS(=O)(=O)c1ccc(F)cc1	7.15
CC1=CC(=O)C(C(C)C)=C/C1=N/OS(=O)(=O)c1ccc(C(C)C)cc1	5.56
